# ALR H2O2 inh – human ALR oxidase inhibition via reduced H2O2; P55789; purified ALR, DTT oxidation, H2O2 HRP-luminol luminescence; inhibition, % (concentration not given with the values); hit rate 3.8% among 290,000; AID 485317;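 active = mean replicate inhibition above about 79%, with every replicate also reaching it, limit read from the data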
# Target sequence (P55789 whole entry, looked up): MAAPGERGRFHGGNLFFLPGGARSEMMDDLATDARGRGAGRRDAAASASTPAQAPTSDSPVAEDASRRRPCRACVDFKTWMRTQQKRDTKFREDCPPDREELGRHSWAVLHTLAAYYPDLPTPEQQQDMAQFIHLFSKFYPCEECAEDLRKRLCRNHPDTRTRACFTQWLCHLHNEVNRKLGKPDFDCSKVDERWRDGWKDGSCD
# Calb FLC – C. albicans growth modulation with fluconazole; C. albicans CaCi-2 (fluconazole-resistant clinical isolate) + fluconazole, Alamar Blue growth, 48 h; growth inhibition, % (test concentration not listed); hit rate 0.57% among 300,000; AID 1979;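 active = growth inhibition above about 58% in most replicates, limit read from the data, passing the limit was not always enough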;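 note: all wells also contain fluconazole at 8 µg/ml as a sub-toxic cotreatment; 0% = median of DMSO wells and 100% = median of geldanamycin control wells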
# ATG4B inh – inhibitors of human ATG4B cysteine protease; inhibition, % at 8.33 µM; AID 504462; ATG4B cleavage of LC3-PLA2, NBD-HPC fluorescence, 1 h; hit rate 0.51% among 340,000; Q9Y4P1; in the data active = inhibition above about 40%
# NALP1 yeast inh – NALP1 inhibition; S. cerevisiae NALP1/ASC/caspase-1 growth, X-gal OD620, 72 h; inhibition, % at 10 µM; hit rate 0.61% among 280,000; AID 2071; in the data active = inhibition mostly above about 24%, no sharp cut-off; inactive = mostly below about 32%
# NLRP3 yeast inh – NALP3 inhibition in yeast; Yeast reconstituted NLRP3/ASC/caspase-1, beta-gal luminescence, 24 h; inhibition, % at 10 µM; hit rate 0.39% among 330,000; AID 2825;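 active = inhibition of 50% or more; inactive = inhibition below 50%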;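 note: plate controls were induced DMSO wells for no effect and uninduced yeast grown without galactose for full effect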
# UCH37 inh – inhibitors of human deubiquitinating enzyme UCH37 | Q9Y5K5 | purified proteasome/UCH37, Ub-AMC cleavage fluorescence | inhibition, % (test concentration not listed) | hit rate 0.33% among 330,000 | AID 588478;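 active = mean inhibition over replicate wells above about 20%, limit read from the data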;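 note: 0% = compound-free wells with enzyme and 100% = wells lacking proteasome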
# Target sequence (Q9Y5K5 whole entry, looked up): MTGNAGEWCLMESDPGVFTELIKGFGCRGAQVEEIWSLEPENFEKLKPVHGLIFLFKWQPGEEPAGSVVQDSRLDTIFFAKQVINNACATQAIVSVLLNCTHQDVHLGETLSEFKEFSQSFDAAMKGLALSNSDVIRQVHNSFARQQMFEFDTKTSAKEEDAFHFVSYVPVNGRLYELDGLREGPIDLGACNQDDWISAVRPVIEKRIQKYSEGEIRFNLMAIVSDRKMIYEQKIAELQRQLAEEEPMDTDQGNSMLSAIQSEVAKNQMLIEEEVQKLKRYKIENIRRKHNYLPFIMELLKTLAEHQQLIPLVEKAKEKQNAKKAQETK
#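 Signal – fluorescence, ex 355 nm, em 460 nm · System – Proteasome-bound UCH37 · Input – 0.15 nM proteasome as dispensed · Timing – 30 min preincubation with enzyme, 25 min cleavage at room temperature · Read-out basis – percent inhibition of cleavage signal versus uninhibited and no-proteasome wells · Medium – Tris-HCl pH 7.4 with ATP-MgCl2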
# * hit, by the source's call; i = inactive; . = no result given. An excerpt weighted towards active compounds, which were near 4.8% of everything screened.
SMILES,ALR H2O2 inh,Calb FLC,ATG4B inh,NALP1 yeast inh,NLRP3 yeast inh,UCH37 inh
Cc1ccc(C2(C)NC(=O)N(CC(=O)Nc3ccc(S(=O)(=O)Nc4nccs4)cc3)C2=O)cc1 (configuration not stated),96*,2,-3,.,-4,1
O=C(Cc1ccccc1[N+](=O)[O-])NN=Cc1cccnc1,.,.,.,.,.,-1
O=C(NC(=S)Nc1cccnc1)c1ccccc1,17,-1,9,11,-1,3
CN1/C(=C/C(=O)CSc2ccccc2C(=O)O)C(C)(C)c2ccccc21,10,-3,0,45*,2,-13
Cc1ccc(NC(=O)Cn2cnc3c(cnn3C(C)(C)C)c2=O)cc1,-2,0,-12,19,13,-1
CCCCC(=O)NN=Cc1sccc1C,.,.,.,.,.,1
O=C(NCCCN1CCOCC1)c1ccc2c(c1)N(Cc1ccc(F)cc1)CCS2,99*,6,10,-40,15,i
COc1ccc(S(=O)(=O)NN=Cc2ccc3c(c2)OCO3)cc1,.,.,.,.,.,5
COc1ccc(NC(=O)c2ccc([N+](=O)[O-])o2)cc1,-27,103*,4,-6,17,8
CC(=O)C1=C(c2ccccc2)N(C(C)=O)n2c(C)nnc2S1,99*,27,-14,-9,-5,4
CNC(=O)CSc1nc(N)c2c3c(sc2n1)CCC3,.,26,-2,3,15,5
Cc1cc(SCC(=O)Nc2ccc(O)cc2)n2nc(C)c(-c3ccccc3)c2n1,99*,4,-12,0,1,1
Cc1c(N=NC2=C(O)CC(C)(C)CC2=O)c(=O)n(-c2ccccc2)n1C,11,96*,1,-22,13,17
O=C(O)c1ccc(C=NNC(=O)c2ccc(F)cc2)cc1,.,.,.,.,.,5
Cc1ccc(NC(=O)C2=NNC(=O)CC2)cc1F,-3,-8,-6,36*,-1,6
COc1cc(C=NNC(=O)C(=O)NCc2ccco2)ccc1O,.,.,.,.,.,12
O=[N+]([O-])c1ccc(OCCOc2ccccc2C=Nn2cnnc2)cc1,.,.,.,.,.,5
Cc1cc(-c2ccccc2)nc(NN=Cc2ccccc2)n1,.,.,.,.,.,2
C(=C\c1nc(N2CCCCCC2)c2ccccc2n1)/c1ccccc1,4,-2,7,57*,27,-13
COc1cc(Br)cc(CN2CCN(c3ncccn3)CC2)c1O,98*,0,0,-9,20,6
N#CNC(=Nc1ccccc1)SCc1ccc(C(=O)O)cc1,-3,8,-9,-8,10,2
CC(=O)Nc1ccc(OCCC[n+]2ccccc2)cc1,-6,-10,-6,-10,2,2
COc1ccc(C2C(C(C)=O)=C(O)C(=O)N2c2ccc(O)cc2)cc1 (configuration not stated),88*,-4,4,9,8,7
COCCCn1c(CCC(=O)O)ccc1-c1cccs1,98*,-9,5,17,9,-210
CCOC(=O)c1c(C)[nH]c(N=Nc2ccccc2)c1C,87*,-13,-5,-4,31,0
SMILES,ALR H2O2 inh,Calb FLC,ATG4B inh,NALP1 yeast inh,NLRP3 yeast inh,UCH37 inh
Cc1nnc(SCC(=O)Nc2ccc(Br)cc2)n(N)c1=O,-24,6,6,1,10,1
COc1cc(/C=N/Nc2ccc(C(=O)O)cc2)ccc1O,99*,22,-3,1,-34,.
c1ccc(-n2cc(CNCCc3cscn3)c(-c3ccc4c(c3)OCO4)n2)cc1,-1,-34,6,32*,19,-1
COc1ccc(NC(=O)CSc2nnc(-c3ccco3)c(-c3ccco3)n2)cc1OC,90*,5,-1,5,-4,11
CCCn1c(NN=C(C)/C=C/c2ccccc2)nc2c1c(=O)[nH]c(=O)n2C,.,.,.,.,.,-16
CCOc1ccc2nc(SCC(=O)Nc3cccc(S(=O)(=O)NC4=NCCCCC4)c3)[nH]c2c1,92*,16,-12,8,-6,3
Cc1ccc(NC(=O)Cn2cnc3cc([N+](=O)[O-])ccc3c2=O)cc1,-7,-1,28,37*,31,3
Cc1cc(C(=O)NN=Cc2cc(C(C)(C)C)c(O)c(C(C)(C)C)c2)n[nH]1,.,.,.,.,.,2
CCOc1ccc(C(=O)CC(Sc2ccc(C)cc2)C(=O)O)cc1 (configuration not stated),95*,-14,-1,-7,11,4
CCOC(=O)C1=C(C)NC(C)=C(C(=O)OC)C1c1cccc(Cl)c1Cl (configuration not stated),-1,22,-12,10,8,-8
CCSc1nnc(NC(=O)C2CCCN(S(=O)(=O)c3cnc[nH]3)C2)s1 (configuration not stated),93*,-4,-11,31,14,4
COc1ccccc1NC(=O)COc1ccc(C=NNC(=O)c2cccnc2)cc1,.,.,.,.,.,-3
COc1ccccc1N1CCN(/N=C/c2cccc(O)c2)CC1,51,5,1,-19,19,.
CN1C[C@@H]2C(c3ccccc3)C3(c4ccccc4)CC2(C3)[C@H]1c1ccccc1 (some centres not stated),-11,110*,-14,.,27,1
CC(Cn1cnc([N+](=O)[O-])n1)=NNC(=O)c1cccnc1,.,.,.,.,.,1
COc1ccc(C=NNC(=S)N[C@H]2CC3CCC2C3)cc1 (some centres not stated),.,.,.,.,.,5
CC(=NN(Cc1ccccc1)c1ccccc1)c1cccnc1,.,.,.,.,.,5
COc1ccccc1OCC(=O)N1CCCC(Nc2cccc(F)c2)C1 (configuration not stated),-3,7,-2,30,12,2
Cc1ccc(NC2=C(Cl)C(=O)OC2OC(=O)c2ccco2)cc1C (configuration not stated),91*,17,-1,33,7,3
CCCCCc1cc(O)c2c(C)cc(=O)oc2c1,-9,44,7,42,18,1
COc1ccc(S(=O)(=O)N(C)Cc2cccs2)cc1Br,-9,12,2,41*,32,1
CCCCCCCCCS(=O)(=O)NN=Cc1cccc([N+](=O)[O-])c1,.,.,.,.,.,1
CCOC(=O)c1cc(C(=O)Nc2ccccc2F)nn1C,-5,-10,-1,1,30,7
CC1(C)CC(N=Cc2c(O)n(Cc3ccc4c(c3)OCO4)c(=O)c3ccccc23)CC(C)(C)N1,-16,88*,-16,3,3,10
Cc1sc2nc(CSc3ccccc3)nc(NCCN(C)C)c2c1C,-4,2,6,34,3,8
Cc1ccc(C(O)P(=O)(OC2CCCCC2)OC2CCCCC2)cc1 (configuration not stated),4,7,7,3,-20,3
N#Cc1cccc(NC(=O)CSc2sc3c(O)cc(=O)[nH]c3c2C#N)c1,99*,16,1,1,8,8

# High-throughput results deposited in PubChem by several laboratories.
